Sampled rows, rich in hits. Any-hit rate of the full collection: about 2.3%.
TRPC4 agonist: TRPC4 (mouse) channel activation; HEK293 TRPC4beta/mu-opioid, Fluo4 calcium fluorescence; stronger effect = higher value; AID 2237; Q9QUQ5; B-score at 10 µM; hit rate 0.49% among 310,000;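 active = B-score above 5 SD of library B-scores, and initial fluorescence ratio not above library mean plus 5 SD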;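 note: positive B-score marks a calcium rise read as TRPC4 activation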
Target sequence (Q9QUQ5 whole entry, looked up): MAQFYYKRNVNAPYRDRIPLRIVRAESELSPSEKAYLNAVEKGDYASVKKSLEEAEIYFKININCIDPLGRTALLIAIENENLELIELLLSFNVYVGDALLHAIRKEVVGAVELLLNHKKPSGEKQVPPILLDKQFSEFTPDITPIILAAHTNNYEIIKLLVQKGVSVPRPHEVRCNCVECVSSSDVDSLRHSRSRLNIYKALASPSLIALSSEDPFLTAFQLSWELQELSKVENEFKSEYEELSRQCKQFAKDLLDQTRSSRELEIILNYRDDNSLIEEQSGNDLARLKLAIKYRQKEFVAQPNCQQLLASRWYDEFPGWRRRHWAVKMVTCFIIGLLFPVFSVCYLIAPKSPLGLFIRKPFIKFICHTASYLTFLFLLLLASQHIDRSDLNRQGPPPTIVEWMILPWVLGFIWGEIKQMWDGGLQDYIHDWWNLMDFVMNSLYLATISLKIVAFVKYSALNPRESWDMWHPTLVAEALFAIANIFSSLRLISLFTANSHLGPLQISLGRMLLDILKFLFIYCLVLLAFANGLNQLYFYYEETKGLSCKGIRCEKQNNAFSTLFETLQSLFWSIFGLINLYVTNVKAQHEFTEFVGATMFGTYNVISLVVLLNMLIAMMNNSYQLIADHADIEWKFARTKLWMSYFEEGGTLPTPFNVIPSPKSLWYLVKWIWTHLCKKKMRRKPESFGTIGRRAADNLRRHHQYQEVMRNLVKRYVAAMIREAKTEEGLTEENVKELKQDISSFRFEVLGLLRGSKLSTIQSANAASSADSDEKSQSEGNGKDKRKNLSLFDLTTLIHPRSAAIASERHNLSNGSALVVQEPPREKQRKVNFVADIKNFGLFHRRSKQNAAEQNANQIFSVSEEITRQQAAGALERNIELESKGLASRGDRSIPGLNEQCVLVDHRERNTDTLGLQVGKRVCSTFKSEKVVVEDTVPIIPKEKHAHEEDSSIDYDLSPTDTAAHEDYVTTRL
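System – HEK293 cells stably co-expressing mouse TRPC4beta and mu-opioid receptor · Signal – Fluo4 calcium-sensitive dye fluorescence, kinetic, 1 Hz baseline · Benchmarks – buffer (low) and maximal DAMGO (high) · Read-out – B score of integrated fluorescence ratio per well · Incubation – dye loading 45 min room temperature, 110 s kinetic read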
TRPC6 inh: blocks the mouse TRPC6 cation channel. HEK293-TRPC6, membrane potential dye, ACh-evoked depolarization; stronger effect = lower value. B-score at 10 µM. hit rate 1.1% among 310,000. Q61143;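 active = B-score under library mean minus 3 SD, initial fluorescence not abnormally high, positive integrated signal ratio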;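 note: B-score derived from integrated fluorescence ratio over the kinetic read; more negative B-score means stronger inhibition of depolarization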
TRPC4 block: inhibitors of mouse TRPC4 channel; Q9QUQ5; B-score at 10 µM; HEK293 TRPC4beta/mu-opioid, DAMGO-evoked Fluo4 calcium flux; stronger effect = lower value; hit rate 0.39% among 300,000;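 active = B-score over 3 SD under the library average, no early fluorescence shift, positive overall ratio signal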
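Assay system – HEK293 line stably carrying TRPC4beta and mu-opioid receptor · Doses – single dose · Detection – Fluo4 calcium-dye fluorescence, kinetic read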
TRPC4 potent: allosterically enhances the mouse TRPC4 cation channel; HEK293 TRPC4beta/mu-opioid, DAMGO EC20, Fluo-4 Ca2+ flux; stronger effect = higher value; B-score at 10 µM; hit rate 0.42% among 310,000; Q9QUQ5;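 active = B-score of calcium response area above 5 SD of library B-scores, with initial fluorescence ratio within 5 SD of library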;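 note: B-score of integrated fluorescence ratio over time as area under calcium response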
TRPC6 activator: mouse TRPC6 channel activation. HEK293-TRPC6 membrane potential dye fluorescence; stronger effect = higher value. B-score at 10 µM. Q61143. hit rate 0.13% among 310,000. AID 2550;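 active = B-score of the integrated fluorescence ratio above library mean plus 3 SD, and starting fluorescence ratio within library mean plus 5 SD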;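 note: higher score means more depolarization so channel activation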
* = called active by the depositor; i = inactive.

SMILES | TRPC4 agonist | TRPC6 inh | TRPC4 block | TRPC4 potent | TRPC6 activator
Cc1ccc(-n2cc(CNCCCn3cccn3)c(-c3cccc(C)c3)n2)cc1 | 43* | i | i | i | i
CCCOc1ncnc2c1[nH]c1ccccc12 | i | i | i | i | i
COc1ccc(C(=O)NNC(=O)c2ccc(C(C)(C)C)cc2)cc1 | i | i | i | i | i
c1ccc(CN2CCN(c3nc(N4CCOCC4)c4ccccc4n3)CC2)cc1 | i | -5.5* | i | i | i
C=CCNC(=O)C(C)N1c2cccc3cccc(c23)S1(=O)=O (stereo not drawn) | i | i | i | i | i
N=c1c(C(=O)NC2CCCCC2)cc2c(=O)n3ccccc3nc2n1CCc1ccccc1 | i | -5* | i | i | i
CN(CC(=O)NC(=O)NCc1ccccc1)Cc1cccc(Cl)c1Cl | i | i | i | i | i
O=C(Nc1nccs1)c1ncc(Cl)c(Cl)c1Cl | i | i | i | i | i
Cc1c(C(=O)NC(=S)NCc2cccnc2)cccc1[N+](=O)[O-] | i | i | i | i | i
Cc1cc(C(=O)COC(=O)COc2ccc(C#N)cc2)c(C)n1C1CC1 | i | i | i | i | i
COc1ccc(N2CCN(C(=O)c3ccccc3F)CC2)c([N+](=O)[O-])c1 | i | i | i | i | i
COc1ccc(CN2CCCC(C(=O)c3cccc(C(F)(F)F)c3)C2)cc1O (stereo not drawn) | 62* | i | -8* | i | i
COc1ccc(CCC(C)NCC2CCCCC2)cc1 (stereo not drawn) | i | i | -7* | i | i
O=C(Cn1nnc(-c2cccs2)n1)NNC(=O)c1ccccc1Cl | i | i | i | i | i
CCOc1ccc(/C=N/OCC(=O)Nc2cc(S(=O)(=O)N3CCOCC3)ccc2OC)cc1 | i | i | i | i | i
N=c1n(CCN2CCCC2)c2ccccc2n1CC(O)c1ccco1 (stereo not drawn) | i | i | i | i | i
O=C(Nc1cccc2ncccc12)c1cccc(F)c1 | i | i | i | i | i
O=C(NC1CCCN(Cc2ccc(Cl)cc2)C1)C1CCC1 (stereo not drawn) | 136* | i | i | i | i
CCn1c(N2CCN(C(=S)NC)CC2)nc2ccccc21 | 68* | i | i | i | i
COc1ccc(C(=O)Nc2ccc(NS(=O)(=O)c3ccccc3)cc2)cc1OC | i | i | i | i | i
CC(=O)c1ccc(NC(=O)CCC(=O)N2CC(C)Oc3ccc(C)cc32)cc1 (stereo not drawn) | i | i | i | i | i
C#Cc1ccc(CN2CCN(CCc3ccccc3)C(CCO)C2)cc1 (stereo not drawn) | 43* | i | i | i | i
COc1ccc(C(CNC(=O)c2ccc3c(c2)OCCO3)N(C)C)cc1 (stereo not drawn) | 164* | i | i | i | i
COc1cccc(CN(C(=O)/C=C/c2ccc(Cl)cc2)C2CCS(=O)(=O)C2)c1 (stereo not drawn) | i | i | i | i | i
C=CCN(CC=C)CCOc1ccccc1 | i | i | i | 12* | i
SMILES | TRPC4 agonist | TRPC6 inh | TRPC4 block | TRPC4 potent | TRPC6 activator
CCCOc1ccc(-c2nc(SCc3ccccc3)[nH]c(=O)c2C#N)cc1OC | i | i | -7* | i | i
O=c1oc2ccccc2nc1/C=C(\O)c1ccccc1 | i | i | i | i | i
NCCc1nnc(SCc2ccccc2)o1 | i | i | i | 16* | i
Cc1cc(Cl)ccc1OCCCC(=O)NNC(=O)c1ccccc1O | i | i | i | i | i
COc1ccc(NC(=O)CN(C)S(=O)(=O)c2ccc3c(c2)CC(C)N3C(C)=O)cc1OC (stereo not drawn) | i | i | i | i | i
Cc1c(C(=O)NCC(c2ccco2)N(C)C)oc2c(Cl)cccc12 (stereo not drawn) | i | i | -8* | i | i
Cn1c(/N=C/c2ccccc2[N+](=O)[O-])nc2ccccc21 | i | i | i | 15* | i
OCCC1CN(Cc2ccc3nsnc3c2)CCN1CCc1ccccc1 (stereo not drawn) | 43* | i | i | i | i
COc1ccc(C(CNC(=O)C2CC(=O)N(Cc3ccc(C)cc3)C2)N(C)C)cc1 (stereo not drawn) | 66* | i | i | i | i
O=c1c2sccc2n(Cc2cc(=O)n3ccccc3n2)c(=O)n1-c1ccccc1 | i | i | i | i | i
COc1ccccc1C1=NOC(C)(c2nnc(-c3cccc(Cl)c3)o2)C1 (stereo not drawn) | i | i | i | i | i
O=C1Nc2ccccc2N(O)N1c1cc(-c2ccc(Cl)cc2)[nH]n1 | i | i | i | i | i
Cc1c(CN2CCC(n3nccc3NC(=O)C3CC3)CC2)[nH]c2ccccc12 | 64* | i | i | i | i
CC(=O)N1CCN(c2ccnc3cc(Cl)ccc23)CC1 | i | i | i | i | i
COCCn1c(SCc2ccc(F)cc2)nc2ccccc2c1=O | i | i | -6* | i | i
O=Cc1cc(N=Nc2cccc(C(=O)O)c2)ccc1O | i | i | i | i | i
O=C(c1ccccc1)N(Cc1ccc(F)cc1)Cc1nc2ccccc2c(=O)[nH]1 | i | i | i | 12* | i
Cc1ccc(C)c(OCCCN2CCCC2)c1 | i | i | i | 11* | i
CN(C)c1cc(NC(=O)CNC(C)(C)CC(C)(C)C)c2ccccc2n1 | i | i | i | i | i
COc1ccc(CCN(C)CCC(=O)Nc2c(C)cc(C)cc2C)cc1OC | 111* | i | i | i | i
O=C(NNC(=S)NC(=O)c1cccc([N+](=O)[O-])c1)c1ccc(Br)cc1 | 79* | i | i | i | i
CCN1CCCC1CNC(=O)c1cc2c(OC)cccc2[nH]1 (stereo not drawn) | 154* | i | i | i | i
O=C(CN1CCOCC1)Nc1c2c(nc3ccccc13)N(Cc1ccccc1)CC2 | i | i | i | i | i
CC(C)n1c(NCc2ccccc2O)nc2ccccc21 | i | i | -6* | i | i
